Laboratory results published in ChEMBL document CHEMBL1134321, “Structure-based generation of a new class of potent Cdk4 inhibitors: new de novo design strategy and library design” (J Med Chem, 2001).

Assay: Inhibitory activity against CDK4 using recombinant human cyclin D2-CDK4 complex expressed in sf9 cells
How it was run: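 Recombinant human cyclin D2–Cdk4, baculovirus-expressed in Sf9 cells and HPLC-purified; incubated with 50 µM ATP plus 0.5-1.5 µCi [33P]-ATP, 100 µM or 400 µM G1 peptide, in 20 mM Tris-HCl pH 7.4, 10 mM MgCl2, 4.5 mM 2-mercaptoethanol, 1 mM EGTA, 30 °C, 45 min.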

SMILES | IC50 [µM]
Nc1nc(N)c2nc(-c3ccccc3)c(N)nc2n1 [TRIAMTERENE] | 210
O=C(Nc1ccccn1)Nc1cccc2c1-c1ccccc1C2=O | 0.1
O=C(Nc1ccc2c[nH]nc2c1)Nc1ccccn1 | 0.67
CC(C)NC(=O)Nc1cccc2ccc(O)cc12 | 220
O=C(Nc1ccc2ncccc2c1)Nc1ccc2ncccc2c1 | 77
C=C(O)c1ccc2n1C(=O)c1cccc(NC(=O)Nc3ccccn3)c1-2 | 0.017
O=C(Nc1ccccc1)Nc1cccc2ccc(O)cc12 | 120
O=C(Nc1ccccn1)Nc1cccc2c1-c1cccn1C2=O | 0.034
O=C(Cc1ccccc1)Nc1cccc2ccc(O)cc12 | > 1000
Cc1[nH]c2ccccc2c1/C=C1/NC(=S)NC1=O | 14
Cc1ccc(Cl)cc1NC(=O)Nc1cccc2ccc(O)cc12 | 44
O=C(NCc1ccccc1)Nc1cccc2ccc(O)cc12 | 410
O=C(Nc1ccccc1)Nc1ccccn1 | 100
CN(C)c1cc(NC(=O)Nc2cccc(Cl)c2)c2ccccc2n1 | 36
O=C(Nc1ccccn1)Nc1cccc2c1C(=O)NC2=O | 3.6
O=C(Nc1ccccn1)Nc1cccc2c1[C@@H]1CCCN1C2=O | 0.19
COc1nc(N)c(C#N)c(-c2ccc3c(c2)OCO3)c1C#N | 36

SMILES | IC50 [µM]
O=C(NCc1ccccc1)Nc1ccccn1 | > 100
O=C1NC(=O)C(=Cc2ccc3c(c2)OCO3)C(=O)N1 | 350
O=C1NC(=S)NC(=O)C1=Cc1c(O)ccc2ccccc12 | 100
O=C(Nc1ccncc1)Nc1cccc2ccc(O)cc12 | 110
O=C(Nc1ccccn1)NC1CCCCC1 | > 100
CSc1ccc(NC(=O)Nc2cccc3c(O)cccc23)cc1 | 40
Nc1nc(O)c2nc(CNc3ccc(C(=O)O)cc3)cnc2n1 [PTEROIC ACID] | 16
Nc1nc(N)nc(C2=Cc3cc(Cl)ccc3OC2)n1 | 450
O=C(Nc1cccnc1)Nc1cccc2ccc(O)cc12 | 340
O=C(Nc1nccs1)Nc1cccc2ccc(O)cc12 | 23
O=C(Nc1ccccn1)Nc1cccc2ccc(O)cc12 | 7.6
O=C(Nc1cccc2ccc(O)cc12)NC1CCCC1 | 150
O=C(Nc1cc(-c2cccs2)ccn1)Nc1cccc2c1C1CCCN1C2=O (stereo not drawn) | 0.011
O=C(Nc1ccccn1)Nc1cccc2c1[C@H]1CCCN1C2=O | 0.042
O=C(Nc1ccccn1)Nc1cccc2ncccc12 | 2.4
CN(C)c1cc(NC(=O)Nc2ccccc2)c2ccccc2n1 | 90
